Broadly, the inhibition is the share of the control response that was lost under treatment. Broadly, the Kd is the constant that tells how readily two partners part at equilibrium.

Activity, inhibition and Kd data for 18 compounds are collected here from ChEMBL document CHEMBL4304748, “Design, Synthesis, and Biological Evaluation of a New Series of Carvedilol Derivatives That Protect Sensory Hair Cells from Aminoglycoside-Induced Damage by Blocking the Mechanoelectrical Transducer Channel” (J Med Chem, 2019).

For series [1], the species on record is Mus musculus. In words: Otoprotective activity against gentamicin-induced outer hair cell death in CD-1 mouse cochlea at 20 uM after 48 hrs by TRITC-phalloidin staining-based microscopic analysis relative to control. In kind it is functional. The procedure, abridged:
(§1)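 Mouse cochlear cultures coincubated for 48 h with 5 μM gentamicin plus compound (5, 10 or 20 μM). OHCs counted in a 300 μm long segment of the mid-basal cochlea. Counts compared with 0.5% DMSO control and with gentamicin + 0.5% DMSO cultures.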

Series [2] is filed under the species Mus musculus. Description: Inhibition of MET in CD-1 mouse cochlea outer hair cells assessed as blockade of MET currents at 10 uM measured at -164 mV membrane potential by patch clamp assay relative to control. The procedure, abridged: (§2)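 OHC MET currents recorded before and during exposure to 10 μM compound. Fractional block taken as the current during exposure relative to the control current at each membrane potential.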
(Patch clamp records ionic current or voltage across a cell membrane.)

For series [3], the species on record is Mus musculus. Description: Inhibition of MET in CD-1 mouse cochlea outer hair cells assessed as blockade of MET currents at 10 uM measured at -160 mV to +80 mV membrane potential by patch clamp assay relative to control. The procedure, abridged:
as §2

The species entered for series [4] is Mus musculus. Description: Otoprotective activity against gentamicin-induced outer hair cell death in CD-1 mouse cochlea at 10 uM after 48 hrs by TRITC-phalloidin staining-based microscopic analysis relative to control. The series is classed as functional. The procedure, abridged:
as §1

The species entered for series [5] is Mus musculus. In words: Otoprotective activity against gentamicin-induced outer hair cell death in CD-1 mouse cochlea at 5 uM after 48 hrs by TRITC-phalloidin staining-based microscopic analysis relative to control. In kind it is functional. The procedure, abridged: as §1
The nature of series [6]: Binding affinity to MET in CD-1 mouse cochlea outer hair cells measured at -104 mV membrane potential by patch clamp assay. The procedure, abridged: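 MET currents recorded from outer hair cells of mouse cochlear cultures before and during extracellular superfusion of compound at 1, 3 and 10 μM. Membrane potentials stepped from -164 to +96 mV. Currents normalized to the peak control current at +96 mV for each cell. Dose–response curves at each potential fitted with eq 1 to give KD and Hill coefficient.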

The nature of series [7]: Cytotoxicity against CD-1 mouse cochlea assessed as induction of cell damage at 20 uM in presence of gentamicin after 48 hrs by confocal microscopic analysis. In kind it is toxicity, tissue-based. The procedure, abridged:
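Mouse cochlear cultures exposed 48 h to 5 μM gentamicin plus 20 μM compound, with 0.5% DMSO and gentamicin-only controls. Hair cells and bundle morphology imaged, including confocal imaging of IHC stereociliary bundles. OHC survival counted in a 300 μm segment of the mid-basal region.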

The nature of series [8]: Binding affinity to MET in CD-1 mouse cochlear outer hair cells measured at -84 mV membrane potential in presence of calcium by patch clamp assay.
The species entered for series [9] is Mus musculus. In words: Inhibition of MET in CD-1 mouse cochlea outer hair cells assessed as reduction in MET currents at 10 uM measured at -160 mV to +80 mV membrane potential by patch clamp assay. The gist of the method: as §2

The source made the active and inactive calls. The rule behind the calls is not given here.

Regarding `COc1ccccc1OCCN(CCOc1ccccc1OC)CC(O)COc1cccc2[nH]c3ccccc3c12` (configuration not stated), in series [1], the result was Active. Moreover, the inhibition result in [2] was “Active”. In [3], the inhibition was 40%. In addition, the result in series [4] and in series [5] was inactive.
In series [6], `COc1cc2c3cc1Oc1cc(ccc1O)C[C@@H]1c4c(cc(OC)c(O)c4Oc4ccc(cc4)C[C@@H]3N(C)CC2)CC[N+]1(C)C` [TUBOCURARINE] showed a Kd of 2.2 µM.
Consider `OC(CNCCc1ccccc1)Cn1c2ccccc2c2ccccc21` (configuration not stated), for which the outcome in [1] was inactive. Also, the Activity entry in [7] is “Toxic”.
For the compound `Cn1cc(C(F)(F)F)nc1-c1ccc(OCC(O)CNCCOc2ccc(O)c(C(N)=O)c2)cc1` (configuration not stated), the outcome in series [1] was inactive.
The same measure, in the same setting: the result for `CC(C)NCC(O)COc1cccc2ccccc12` (configuration not stated) reads “inactive”.
Consider `CN[C@@H]1[C@H](O[C@H]2[C@H](O[C@@H]3[C@@H](O)[C@H](O)[C@@H](NC(=N)N)[C@H](O)[C@H]3NC(=N)N)O[C@@H](C)[C@]2(O)CO)O[C@@H](CO)[C@H](O)[C@H]1O`, for which, in series [8], the Kd worked out at 7 µM.
Consider `COc1ccccc1OCCNCCOc1ccccc1OC`, for which the outcome in series [1] was inactive. The inhibition result in series [9] is “inactive”.
As for `CCCCNCC(O)COc1cccc2[nH]c3ccccc3c12` (configuration not stated), in [1], the result was Active. In series [2], the inhibition is 50 to 60%. For the same compound, the outcome in [4] and in [5] was inactive.
Regarding `COc1ccccc1OCCNCC(O)COc1ccc2c(c1)[nH]c1ccccc12` (configuration not stated), in [1], the outcome was inactive. For the same compound, the Activity entry in series [7] is “Toxic”.
For `COc1ccccc1OCCNCC(O)COc1ccccc1OC` (configuration not stated), the outcome in series [1] was inactive. Also, the inhibition entry in series [9] was “inactive”.
Regarding `OC(CNCCOc1ccccc1)COc1cccc2[nH]c3ccccc3c12` (configuration not stated), in series [1], the outcome was inactive. For the same compound, the inhibition in [2] lay within 50 to 60%. Moreover, in [7], the Activity entry is listed as “Toxic”.
Take `COc1ccccc1OCCCCCCOc1cccc2[nH]c3ccccc3c12`: the result in series [1] was inactive. The Activity entry in series [7] is recorded as “Toxic”.
As for `OC(COc1cccc2[nH]c3ccccc3c12)CN1CCN(c2ccccc2)CC1` (configuration not stated), the result in series [1] was inactive.
As for `COc1ccccc1OCCN(CCN1CCOCC1)CC(O)COc1cccc2[nH]c3ccccc3c12` (configuration not stated), the outcome in series [1] was Active. Also, the inhibition result in [9] was “Active”. Besides, the result in series [5] was inactive.
Regarding `COc1ccccc1OCCNC(=O)COc1cccc2[nH]c3ccccc3c12`, the outcome in [1] was inactive.
For `COc1ccccc1N1CCN(CC(O)COc2cccc3ccccc23)CC1` (configuration not stated), the result in series [1] was Active. In addition, the inhibition result in series [9] is “inactive”. In [4], the result was inactive.
For the compound `COc1ccccc1OCCNCCCCOc1cccc2[nH]c3ccccc3c12`, the result in [1] was inactive. The Activity result in series [7] is listed as “Toxic”.
As to `COc1ccc(CCN(C)CCCC(C#N)(c2ccc(OC)c(OC)c2)C(C)C)cc1OC` (configuration not stated), the result in series [1] was inactive.
